Results on one compound are retold here after ChEMBL document CHEMBL4316604, “Discovery of Isaindigotone Derivatives as Novel Bloom's Syndrome Protein (BLM) Helicase Inhibitors That Disrupt the BLM/DNA Interactions and Regulate the Homologous Recombination Repair” (J Med Chem, 2019).

Molecules are shown by their SMILES. The source made the active and inactive calls. No cut-off for these calls is given here.

The target of assay [1] is T1, RecQ-like DNA helicase BLM (Homo sapiens, UniProt P54132). As to the kind of experiment: Binding affinity to His-tagged BLM (642 to 1296 residues) (unknown origin) expressed in Escherichia coli BL21 (DE3) by ITC assay. A digest of the protocol: (§1)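 ITC at 25 °C in 2 mM MgCl2, 10 mM KH2PO4, pH 7.5: ligand (0.6 mM, syringe) titrated in 10 μL injections, 300 s apart, into BLM642-1296 wild-type or point mutant, or DNA (0.04 mM, cell). His-tagged BLM from E. coli BL21(DE3), induced with […] at 16 °C for 24 h. Heats integrated, fitted to 1:1 model for KD.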
T1 sequence (P54132 whole entry, the tested form may be a part): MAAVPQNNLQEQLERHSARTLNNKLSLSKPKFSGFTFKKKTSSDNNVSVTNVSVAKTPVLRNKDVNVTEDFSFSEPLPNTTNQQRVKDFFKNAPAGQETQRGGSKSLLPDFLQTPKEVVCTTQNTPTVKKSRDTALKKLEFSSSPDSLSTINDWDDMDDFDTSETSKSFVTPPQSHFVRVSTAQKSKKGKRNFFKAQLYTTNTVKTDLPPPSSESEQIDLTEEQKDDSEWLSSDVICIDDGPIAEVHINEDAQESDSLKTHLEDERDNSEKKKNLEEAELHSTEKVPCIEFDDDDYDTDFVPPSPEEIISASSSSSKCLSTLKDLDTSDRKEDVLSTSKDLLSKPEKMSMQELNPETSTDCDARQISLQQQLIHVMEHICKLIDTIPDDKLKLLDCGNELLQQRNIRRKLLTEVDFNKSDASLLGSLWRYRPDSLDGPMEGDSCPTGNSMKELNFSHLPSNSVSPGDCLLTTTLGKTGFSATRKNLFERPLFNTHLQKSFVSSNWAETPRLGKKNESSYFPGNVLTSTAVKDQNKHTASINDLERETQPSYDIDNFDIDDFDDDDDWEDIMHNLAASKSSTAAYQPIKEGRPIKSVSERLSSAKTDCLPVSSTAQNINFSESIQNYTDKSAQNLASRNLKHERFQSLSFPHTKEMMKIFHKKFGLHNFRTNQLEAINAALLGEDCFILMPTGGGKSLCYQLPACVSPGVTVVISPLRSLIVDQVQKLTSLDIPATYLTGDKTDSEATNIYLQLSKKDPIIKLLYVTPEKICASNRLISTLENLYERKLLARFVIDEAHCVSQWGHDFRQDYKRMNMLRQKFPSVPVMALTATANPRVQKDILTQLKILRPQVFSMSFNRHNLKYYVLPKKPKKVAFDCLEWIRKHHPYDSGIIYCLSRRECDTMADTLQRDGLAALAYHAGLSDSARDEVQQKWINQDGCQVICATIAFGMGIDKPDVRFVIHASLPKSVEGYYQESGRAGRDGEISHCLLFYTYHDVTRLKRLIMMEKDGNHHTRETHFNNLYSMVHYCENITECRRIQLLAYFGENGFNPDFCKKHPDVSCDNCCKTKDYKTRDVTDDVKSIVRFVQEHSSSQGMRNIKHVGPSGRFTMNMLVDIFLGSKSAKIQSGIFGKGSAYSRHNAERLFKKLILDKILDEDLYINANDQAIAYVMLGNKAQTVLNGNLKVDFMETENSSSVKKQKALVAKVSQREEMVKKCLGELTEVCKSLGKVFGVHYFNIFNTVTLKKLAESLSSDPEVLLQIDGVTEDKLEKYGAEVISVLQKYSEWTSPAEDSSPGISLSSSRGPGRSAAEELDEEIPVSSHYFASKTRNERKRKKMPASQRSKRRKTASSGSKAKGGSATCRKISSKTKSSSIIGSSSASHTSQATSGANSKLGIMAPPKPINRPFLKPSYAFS
(In ITC the heat of successive injections is recorded.)

The test system of assay [2] is HCT-116. As to the kind of experiment: Chemosensitization activity in human HCT116 cells assessed as cisplatin-induced antiproliferative activity at 1.25 uM in presence of cisplatin and BLM siRNA after 24 hrs by MTT assay (reference value: 15.4%). The format is functional, cell-based. (In general: Tetrazolium dyes change colour on reduction, which living cells bring about.)

Assay [3] has as its target RecQ-like DNA helicase BLM (Homo sapiens, UniProt P54132, I1168A). In words: Binding affinity to His-tagged BLM I1168A mutant (unknown origin) expressed in Escherichia coli BL21 (DE3) by ITC assay. In short, it runs like this:
as §1

In assay [4] the target is T1, RecQ-like DNA helicase BLM. In words: Inhibition of His-tagged BLM (unknown origin) expressed in Escherichia coli BL21 (DE3) assessed as reduction in BLM helicase unwinding activity at 10 uM using 5'-biotin labeled forked-DNA as substrate after 1 hr by PAGE analysis. A digest of the protocol: (§2)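 BLM642-1296 (His-tagged, E. coli BL21(DE3)) preincubated with ligand (1.0, 10, 50 μM; ≤1% DMSO) for 1 h at 4 °C. Reaction: 8 nM annealed 5′-biotin duplex forked DNA, 32 nM BLM, 2 mM ATP, 0.1% BSA, 1 h.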

Assay [5] has as its target T1, RecQ-like DNA helicase BLM. As to the kind of experiment: Inhibition of His-tagged BLM (unknown origin) expressed in Escherichia coli BL21 (DE3) assessed as reduction in BLM helicase unwinding activity at 50 uM using 5'-biotin labeled forked-DNA as substrate after 1 hr by PAGE analysis. A digest of the protocol: as §2
The target in assay [6] is RecQ-like DNA helicase BLM (Homo sapiens, UniProt P54132, Y995A). In words: Binding affinity to His-tagged BLM Y995A mutant (unknown origin) expressed in Escherichia coli BL21 (DE3) by ITC assay. A digest of the protocol:
as §1

The target of assay [7] is T1, RecQ-like DNA helicase BLM. In words: Inhibition of BLM recruitment to DSB sites on HRR in human HCT116 cells at 0.5 to 1 uM after 48 hrs by ChIP assay. Type of assay: cell-based. A digest of the protocol: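 HCT116 cells co-transfected with HRR(−) reporter DSB model (or chromosomal I-SceI DSBs) and I-SceI; after 24 h given 0–2 μM ligand for 24 h. Crosslinked in 1% formaldehyde, chromatin digested by micrococcal nuclease to 0.2–0.5 kb, IP with anti-BLM or anti-RAD51 (IgG control). qPCR at DSB sites, normalised to untreated; triplicate.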

Assay [8] deals with T1, RecQ-like DNA helicase BLM. In words: Inhibition of 5'-biotin labeled duplex forked-DNA binding to BLM (unknown origin) assessed as increase in unbound DNA levels at 0.5 to 1 uM after 1 hr by filter-binding assay. In short, it runs like this:
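BLM (100 nM) preincubated with 0.5 or 1.0 μM ligand for 1 h at 37 °C, then mixed with 8 nM biotinylated duplex forked DNA. Vacuum-filtered through nitrocellulose over nylon membranes; DNA UV-crosslinked and detected by chemiluminescence. Dot grey levels give bound (upper) vs free (lower) DNA, relative to total.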

For the next assay, the system named is DNA. In words: Binding affinity to DNA (unknown origin) up to 2 molar ratio by ITC. Type of assay: nucleic-acid assay. In short, it runs like this: as §1
In assay [9] the test system is HCT-116. In words: Chemosensitization activity in human HCT116 cells assessed as cisplatin-induced antiproliferative activity at 1.25 uM in presence of cisplatin after 24 hrs by MTT assay (reference value: 15.4%). Type of assay: functional.
The target in assay [10] is T1, RecQ-like DNA helicase BLM. As to the kind of experiment: Inhibition of BLM in human HCT116 cells assessed as induction of RAD51 foci accumulation on gamma-H2AX foci at 1 to 2 after 24 hrs by immunofluorescence assay. The format is cell-based. In short, it runs like this: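 HCT116 cells treated 24 h, fixed in 4% paraformaldehyde, permeabilised with 0.5% Triton X-100, blocked in 5% goat serum. Stained with γ-H2AX and RAD51 antibodies overnight at 4 °C, Alexa 488/647 secondaries and DAPI. Imaged by confocal microscopy for foci co-localisation.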

Assay [11] concerns RecQ-like DNA helicase BLM (Homo sapiens), P54132 [I1168A]. As to the kind of experiment: Inhibition of His-tagged BLM I1168A mutant (unknown origin) binding to DNA assessed as effect on unbound DNA. A digest of the protocol: (§3)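 Biotinylated forked DNA (50 nM) immobilised on streptavidin plates overnight at 4 °C. BLM or mutant (100 nM final) premixed with serially halved ligand in 3% BSA blocking buffer, ≤1% DMSO, 1 h on ice. Applied to the blocked plate for 1 h at 37 °C. Bound BLM detected with anti-BLM and HRP secondary, TMB, A450; Hill fit.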
Sequence of RecQ-like DNA helicase BLM (Homo sapiens), P54132 [I1168A] (P54132 whole entry I1168A): as the sequence (P54132 whole entry, the tested form may be a part) above, with I1168A counted along it

Assay [12] has as its system HCT-116. As to the kind of experiment: Induction of apoptosis in human HCT116 cells assessed as increase in cleaved PARP expression at 2 uM after 48 hrs by Western blot analysis. Type of assay: functional, cell-based. In short, it runs like this: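 HCT116 cells treated with ligand (DNA-damage proteins 24 h, apoptosis proteins 48 h), lysed in RIPA at 4 °C. 40 μg protein per lane resolved by SDS-PAGE, blotted to PVDF, probed with damage and apoptosis antibody panels; β-actin loading control; chemiluminescent detection.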

Assay [13] has as its target T1, RecQ-like DNA helicase BLM. In words: Inhibition of BLM in human HCT116 cells assessed as increase in gamma-H2AX expression at half IC50 concentration after 24 hrs by Western blot analysis. (In general: A western blot detects proteins with antibodies after separation by electrophoresis.)
Assay [14] concerns the target RecQ-like DNA helicase BLM (Homo sapiens, UniProt P54132, E1143A). As to the kind of experiment: Binding affinity to His-tagged BLM E1143A mutant (unknown origin) expressed in Escherichia coli BL21 (DE3) by ITC assay. A digest of the protocol: as §1
Assay [15] has as its system RecQ-like DNA helicase BLM (Homo sapiens), P54132 [E1143A]. As to the kind of experiment: Inhibition of His-tagged BLM E1143A mutant (unknown origin) binding to DNA assessed as effect on unbound DNA. In short, it runs like this:
as §3

For assay [16], the system named is HCT-116. As to the kind of experiment: Induction of apoptosis in human HCT116 cells assessed as apoptotic cells at 2 uM after 48 hrs by Hoechst/propidium iodide-staining based flow cytometry (reference value: 1.09%). The format is functional.
For assay [17], the target named is T1, RecQ-like DNA helicase BLM. As to the kind of experiment: Inhibition of His-tagged BLM (unknown origin) expressed in Escherichia coli BL21 (DE3) assessed as reduction in BLM helicase unwinding activity at 1 uM using 5'-biotin labeled forked-DNA as substrate after 1 hr by PAGE analysis. In short, it runs like this:
as §2

Sequence of RecQ-like DNA helicase BLM (Homo sapiens, UniProt P54132, I1168A) (P54132 whole entry I1168A): as the sequence (P54132 whole entry, the tested form may be a part) above, with I1168A counted along it
Sequence of RecQ-like DNA helicase BLM (Homo sapiens, UniProt P54132, Y995A) (P54132 whole entry Y995A): as the sequence (P54132 whole entry, the tested form may be a part) above, with Y995A counted along it
Sequence of RecQ-like DNA helicase BLM (Homo sapiens), P54132 [E1143A] (P54132 whole entry E1143A): as the sequence (P54132 whole entry, the tested form may be a part) above, with E1143A counted along it
Sequence of RecQ-like DNA helicase BLM (Homo sapiens, UniProt P54132, E1143A) (P54132 whole entry E1143A): as the sequence (P54132 whole entry, the tested form may be a part) above, with E1143A counted along it

For orientation: Kd means the concentration at which binding is half-saturated. Low values mean higher affinity, high ones lower affinity. With `CCN(CC)CCCNc1cc2nc3n(c(=O)c2cc1F)CC/C3=C\c1ccc(C(C)C)cc1`, the Kd stood at 1.8 µM in assay [1], 6.5 µM in assay [3], 5 µM in assay [6] and 6 µM in assay [14]. For the same compound, the outcome with HCT-116 [2] and in the assay on HCT-116 [12] was Active. In addition, the inhibition entry in assay [4], in assay [5], in assay [7], in assay [8], in [10] and in assay [13] was “Active” throughout. The inhibition result in assay [17] is “Active”. In the assay on DNA, the result was inactive. In addition, the values for the Activity in the assay on HCT-116 [9] and in the assay with HCT-116 [16] were 71.2% and 71.59%, respectively. Also, the inhibition entry in assay [11] and in assay [15] was “inactive” in each case.
